# MIN6 prolif: inducers of beta-cell replication in MIN6 cells; MIN6 cells proliferation, ATPlite luminescence, 48 h; cells starved in 0.2% serum; 100% = growth in 10% serum; proliferation, % at 10 µM; 330,000 compounds, 0.29% hits; AID 2380;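 active means compounds whose signal lies at least 3.5 SD above the mean of all wells on their plate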
# T cruzi inh: blocks replication of Trypanosoma cruzi. T. cruzi beta-gal in NIH3T3, luminescence, 90 h. inhibition, % (concentration not given with the values). 300,000 compounds, 1.4% hits;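 active means mean inhibition across valid replicates above about 55%, limit read from the data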;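 further: signal also drops with host cell toxicity which is not excluded here; higher percent means less beta-gal luminescence so fewer parasites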
#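 Assay system: NIH/3T3 fibroblasts plus reporter T. cruzi. Amount: NIH/3T3 cells, 5,000 per well. Buffer or medium: DMEM, 2% fetal bovine serum. Doses: compound pinned at 50 nL/well, DMSO. Schedule: ≥90 h infection period, 3 h prior cell attachment. Signal: luminescent β-galactosidase signal after 60 min lysis. Read-out: parasite load inhibition, %.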
# iPSC survival up: enhancers of human iPSC single-cell survival. hiPSC single-cell survival, ATPlite luminescence; 100% = ROCK inhibitor wells, 0% = DMSO. 360,000 compounds, 0.044% hits. survival enhancement, % at 20 µM; in the data active means survival enhancement above about 18%;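 further: cells exposed to compounds for 16 hours before the ATP read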
# PG9 Ab binder: PG9 antibody binding by small molecule; 360,000 compounds, 0.43% hits; TR-FRET gp120-PG9 antibody binding; inhibition, % at 6.7 µM; in the data active means inhibition above about 8.5%
# TAG inh: reduces triacylglycerol accumulation in H9c2 cells; 230,000 compounds, 0.66% hits; inhibition, % at 12.5 µM; Nile Red lipid (TAG) fluorescence; cells loaded with 200 µM oleic acid;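 active means pattern-corrected inhibition of lipid staining of at least 50% with the nuclear-stain viability signal not falling by more than 50%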
# Rev-erbA mod: modulates human Rev-erb alpha binding to DNA | Rev-erbα–FITC-DNA binding, fluorescence polarization, 90 min | 370,000 compounds, 0.79% hits | activity, % at 10 µM | AID 1259318;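 active means activity above about 14%, limit read from the data; passing the limit was not always enough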
# Target sequence (P20393 whole entry, looked up): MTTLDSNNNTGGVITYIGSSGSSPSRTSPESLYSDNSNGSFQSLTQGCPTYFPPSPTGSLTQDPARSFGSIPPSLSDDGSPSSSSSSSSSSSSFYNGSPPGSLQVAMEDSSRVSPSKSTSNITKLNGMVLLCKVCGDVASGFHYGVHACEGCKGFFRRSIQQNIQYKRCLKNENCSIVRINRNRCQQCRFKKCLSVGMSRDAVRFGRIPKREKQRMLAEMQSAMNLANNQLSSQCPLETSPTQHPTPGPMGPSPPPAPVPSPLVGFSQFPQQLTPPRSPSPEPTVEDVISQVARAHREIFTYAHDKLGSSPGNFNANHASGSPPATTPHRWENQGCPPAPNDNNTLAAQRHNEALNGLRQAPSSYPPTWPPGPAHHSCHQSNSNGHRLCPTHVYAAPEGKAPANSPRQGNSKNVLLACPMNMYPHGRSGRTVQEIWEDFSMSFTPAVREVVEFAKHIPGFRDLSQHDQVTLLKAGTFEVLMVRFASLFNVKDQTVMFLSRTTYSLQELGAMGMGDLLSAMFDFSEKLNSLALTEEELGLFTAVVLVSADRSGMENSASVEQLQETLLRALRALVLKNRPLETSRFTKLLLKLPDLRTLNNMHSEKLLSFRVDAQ
# Hits are given with their value; n = inactive; x = no result given. In the library only some 2.9% were active in any assay of this set; here they are far more common.
SMILES,MIN6 prolif,T cruzi inh,iPSC survival up,PG9 Ab binder,TAG inh,Rev-erbA mod
Cc1ccc(C2=NN(CC(=O)NCCC(C)C)C(=O)CC2)cc1,n,n,n,n,x,n
CCOC(=O)C1CCN(C(=O)C(=O)c2cn(CC(=O)N3CCCCCC3)c3ccccc23)CC1,n,62,n,n,n,n
O=C(COC(=O)c1cc(Cl)ccc1O)NNC(=O)c1ccc([N+](=O)[O-])cc1,n,n,n,n,n,n
CCC(C)n1c(SCC(=O)NC(=O)Nc2ccc3c(c2)OCCO3)nc2ccccc2c1=O (centres undefined),n,66,n,n,x,n
CC(C)(C)c1ccccc1OCC(=O)Nc1ccccc1C(=O)NCc1cccnc1,n,62,n,n,x,n
COc1ccc(CN2CCN(Cc3cc4ccccc4o3)CC2CCO)cc1C (centres undefined),n,55,n,n,n,n
CCn1c(CNC(=O)c2ccco2)nnc1SCC(=O)c1ccc(F)cc1,n,n,n,n,x,n
Cc1ccc(NC(=S)N2CCC(O)CC2)c(C)c1,n,n,n,n,n,n
Cc1cc2nc(-c3ccco3)cc(C(F)(F)F)n2n1,n,n,n,n,n,n
CCOCCCNCc1ccc(OC)c(OC)c1,n,n,n,n,n,n
O=C(NCCCN1CCN(CCCNC(=O)c2cccc([N+](=O)[O-])c2)CC1)c1cccc([N+](=O)[O-])c1,n,56,n,n,x,n
COc1ccc(NC(=O)c2cc(-c3ccncc3)nc3ccccc23)c(OC)c1,n,x,n,n,n,n
Cc1ccc(NC(=S)N/N=C/c2ccc([N+](=O)[O-])s2)cc1,n,63,n,n,x,n
CC(C)NCC(O)COCCOc1ccc(Br)cc1 (centres undefined),n,63,n,n,x,n
C=C(C)CN(CC)c1nc(N)c2c(N)nc3c(c2c1C#N)CC(=O)N3C12CC3CC(CC(C3)C1)C2,n,57,n,n,n,n
COc1ccc(-c2cc(C#N)nc(N3CCN(C)CC3)n2)cc1,n,66.3,n,n,x,n
Fc1ccc(N2CCN(Cc3c[nH]c4ccccc34)CC2)cc1,n,73,x,x,x,x
O=c1c2ccccc2nc(CSc2nnnn2-c2ccccc2)n1-c1cccc(C(F)(F)F)c1,n,n,n,n,x,n
CC(NCc1cc(Br)ccc1OCC(=O)NCc1ccccc1)c1ccccc1 (centres undefined),n,60.5,n,n,n,n
Cc1ccc(-c2nc(C(=O)NCC3CCCO3)cc3c2[nH]c2ccccc23)cc1 (centres undefined),n,n,n,n,x,n
Cc1cc(N2CCN(c3cccc(C)c3C)CC2)nc(-c2ccccc2)n1,n,n,n,n,n,n
N#CC1=C(N)SC(N)=C(C#N)C1c1cccc(O)c1,n,n,n,22.1,x,n
Cc1ccc2nc(N(CCCN(C)C)C(=O)c3cc(-c4cccs4)nc4ccccc34)sc2c1,n,n,n,n,54,n
COc1ccc(CN(C)C(=O)c2cc(-c3ccccc3)nc3ccc(C)cc23)c(OC)c1,x,x,n,n,n,n
O=C(Nc1ccc(N2CCN(C(=O)c3ccco3)CC2)c(Cl)c1)c1cc2ccccc2o1,n,55,n,n,n,n
SMILES,MIN6 prolif,T cruzi inh,iPSC survival up,PG9 Ab binder,TAG inh,Rev-erbA mod
CC1=NN(c2nc3ccccc3[nH]2)C(=O)C1Cc1ccccc1 (centres undefined),n,n,n,x,54,x
COc1ccc(C[C@H]2CN3C(=NC[C@@H]3C(C)C)N2CCNC(=O)c2ccc(C)c(Br)c2)cc1,n,n,n,x,x,x
C=CCOc1cccc(C(=O)NC(c2ccccc2)C(C)C)c1 (centres undefined),n,n,n,n,n,n
C=CCNc1sc(C(=O)C2CC2)c(N)c1C#N,n,x,n,n,n,n
COc1ccc(/C=N/n2cnc3scc(-c4cccs4)c3c2=O)cc1OC,n,n,n,n,x,n
CC(Nc1nc(-c2cccnc2)nc2ccccc12)c1ccc(F)cc1 (centres undefined),n,56,n,n,x,n
COc1ccc2c(c1)-c1c(ssc1=S)C(C)(C)N2S(=O)(=O)c1ccc(C)cc1,n,n,n,n,x,n
Clc1ccc(Nc2ncnc3ccc(Br)cc23)cc1,n,n,n,n,x,n
COc1ccc(S(=O)(=O)N2CCCCCC2)cc1N(C)S(=O)(=O)c1ccc(Cl)cc1,n,64,n,n,x,n
O=C(COc1ccc(Cl)cc1Cl)N1CCCN(C(=O)COc2ccc(Cl)cc2Cl)CC1,n,60,n,n,n,n
COc1ccc(-n2c(-c3ccccc3)nnc2-c2ccc(Cl)cc2)cc1,n,n,n,n,n,n
COC(=O)c1ccc(NC(=O)COC(=O)CSc2nc(C)cc(C)n2)cc1,n,n,n,n,x,n
COc1cccc(/C=C/C(=O)OCC(=O)Nc2ccc3c(c2)OCCO3)c1,x,x,n,n,n,n
Cc1ccc2nc(/C(C#N)=C\c3ccc([N+](=O)[O-])o3)[nH]c2c1,n,67,n,n,x,n
Fc1ccc(CNc2nc(-c3cccnc3)nc3ccccc23)cc1,n,56,n,n,x,n
CC[n+]1ccc(/C=C2\Sc3ccccc3N2CCCS(=O)(=O)[O-])c2ccccc21,n,n,n,n,n,n
CCOc1ccc(NC(=O)CC2C(=O)N(C)C(=S)N2CCCc2ccccc2)cc1 (centres undefined),n,55,n,n,x,n
O=C(NCCCCc1ccccc1)c1cc([N+](=O)[O-])cc([N+](=O)[O-])c1,n,63,n,n,n,n
CN1CCN(C2=C(Cl)C(=O)c3ccccc3C2=O)CC1,x,x,n,n,58.5,n
CCCCN(CCCC)C(=O)c1cc(Cl)ccc1[N+](=O)[O-],n,n,n,n,x,n
Clc1ccc(CSc2nnc(-c3ccncc3)s2)cc1,n,59,n,n,n,n
C=CCc1ccccc1OCC(O)CN1CCN(CCN2C(=O)c3cccc4cccc(c34)C2=O)CC1 (centres undefined),n,n,n,n,x,n
COC(=O)c1ccc(CSC2=NCCS2)cc1,n,n,n,n,x,n
N#Cc1nnn2c1nc(N)c1c(F)cccc12,n,n,n,n,n,n
O=C(C1CC1)N1CCc2cc(Br)cc(S(=O)(=O)N3CCN(c4ccccn4)CC3)c21,n,n,n,n,n,n
SMILES,MIN6 prolif,T cruzi inh,iPSC survival up,PG9 Ab binder,TAG inh,Rev-erbA mod
CCCCCCCCCCOC(=O)Cn1c(COc2ccccc2)[n+](C)c2ccccc21,n,73,n,n,x,n
CCOC(=O)c1cnn(-c2ccccc2)c1N,n,n,n,n,x,n
Cc1nc2c(OCC(=O)c3ccc(F)cc3)cccn2c1N(C)Cc1cccs1,x,x,n,n,n,n
COc1cccc2[nH]c3c(N4CC(C)CC(C)C4)ncnc3c12 (centres undefined),n,57,x,x,x,x
CCOc1ccc(CN(C)CC(=O)Nc2cc(OC)c([N+](=O)[O-])cc2C)cc1,n,58.8,n,n,x,n
COc1cc(CCN2C(=O)c3cccc4cccc(c34)C2=O)c(S(=O)(=O)NCCO)cc1OC,n,n,n,n,x,n
